Source: article PMC9486669 (Veterinary and Animal Science, 2022)
In brackets after ≈: the same amount, converted by molar mass. Several values for one entry are separate records, joined by “and”; a condition that tells them apart may be missing. Equal values may be shown once. Entries after “also recorded” stand apart in the source; their conditions may differ.

Key:
[1] = system: FMO; settings: sheep liver microsomes, ref Miró et al. 2020b, 2020c; cited from earlier work
[2] = system: gram-positive and negative bacteria; settings: ref Nagoor Meeran et al., 2017; cited from earlier work
[3] = system: sheep liver microsomes; settings: ref Miró et al. 2020b, 2020c; cited from earlier work
[4] = ref Miró et al., 2020b; cited from earlier work
[5] = target: T1, CYP1A1 (Ovis aries, UniProt P56591); settings: sheep liver microsomes, ref Miró et al. 2020b, 2020c; cited from earlier work
T1 sequence (P56591 1-519): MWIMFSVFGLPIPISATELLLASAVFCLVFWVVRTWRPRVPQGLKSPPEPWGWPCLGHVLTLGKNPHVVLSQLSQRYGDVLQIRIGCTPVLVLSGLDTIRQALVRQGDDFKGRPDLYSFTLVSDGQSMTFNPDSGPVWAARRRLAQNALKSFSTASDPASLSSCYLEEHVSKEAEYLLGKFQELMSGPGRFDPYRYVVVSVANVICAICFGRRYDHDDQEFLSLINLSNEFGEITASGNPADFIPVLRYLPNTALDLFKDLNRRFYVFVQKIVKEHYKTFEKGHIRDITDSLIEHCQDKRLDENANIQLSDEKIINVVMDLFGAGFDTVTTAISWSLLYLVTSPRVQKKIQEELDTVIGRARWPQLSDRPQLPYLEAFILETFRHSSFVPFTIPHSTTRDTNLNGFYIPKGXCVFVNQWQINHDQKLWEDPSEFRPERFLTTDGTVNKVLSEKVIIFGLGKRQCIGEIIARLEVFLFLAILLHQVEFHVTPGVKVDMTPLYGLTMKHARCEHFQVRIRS

[6] = system: ruminal incubations; settings: ref Miró et al., 2020b; cited from earlier work
[7] = system: Rhipicephalus microplus; settings: encapsulated in Saccharomyces cerevisiae; ref da Silva Lima et al., 2017; cited from earlier work
[8] = rats, cited from earlier work
[9] = system: FMO; assay: FMO-dependent metabolism: BZ N-oxidase activity in sheep liver microsomes; format: in vitro ADME
[10] = system: Ancylostoma ceylanicum and Trichuris muris; settings: encapsulated monoterpene, in vitro; ref Mirza et al., 2020; cited from earlier work
[11] = format: in vivo, Corriedale lambs; settings: lambs
[12] = system: Haemonchus contortus; settings: in vitro; ref Helal et al., 2020; cited from earlier work
[13] = GNL plasma levels after yeast-encapsulated GNL in the FEC trial; format: in vivo, Corriedale lambs; settings: lambs; yeast-encapsulated GNL 100 mg/kg oral, four doses every 24 h
[14] = system: Haemonchus contortus; assay: Fecal egg count reduction in lambs infected with resistant H. contortus; format: in vivo
Procedure, shortened: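 Corriedale lambs artificially infected with a resistant H. contortus isolate received yeast-encapsulated test compound, 100 mg/kg orally, as four doses every 24 h. Faeces were sampled on days −1, 7 and 14, and epg was counted by modified McMaster (sensitivity 10 epg). FECR was calculated per McKenna from arithmetic mean epg: day −1 (T1) versus days 7 and 14 (T2).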

[15] = system: Trichostrongylus axei; settings: in vitro; ref Helal et al., 2020; cited from earlier work
[16] = system: Teladorsagia circumcincta; settings: in vitro; ref Helal et al., 2020; cited from earlier work
[17] = system: Caenorhabditis elegans; settings: read-out: LC50 (mortality); in vitro; ref Abdel-Rahman et al., 2013; cited from earlier work

Cc1ccc(C(C)C)c(O)c1 [TML, thymol]
effect on FMO-dependent metabolism [1]: inhibited | MIC [2]: 150 mg/L (≈ 999 µM) | effect on S-oxygenation of ABZ [3]: delayed | effect on systemic exposure of ABZ metabolites [4]: did not improve | effect on CYP1A1-dependent metabolism [5]: inhibited | effect on formation of ABZ from ABZSO [6]: completely abolish

Cc1ccc(C(C)C)cc1O [carvacrol]
decrease of LC50 after encapsulation compared to non-encapsulated [7]: 2.5 fold

CC(C)=CCC/C(C)=C/CO [GNL, 3,7-dimethylocta-trans-2,6-dien-1-ol]
elimination half-life ([8]; intravenous infusion of 12.5 mg, ref Pavan et al. (2018)): about 12 min | time at which Cmax in the bloodstream was achieved ([8]; oral administration, ref Pavan et al., 2018): 30 min | BZ N-oxidase activity, lower compared to absence of GNL ([9]; 0.2 mM GNL): 65.5 ± 13.6% | BZ N-oxidase activity (FMO pathway), lower compared to absence of GNL ([9]; 2 mM GNL): 84.5 ± 4.84% and 84.5% | classification of action [10]: fast acting at a moderately high dose | mean GNL plasma concentration expressed ([11]; 1 h after second oral dose of GNL 100 mg/kg): 0.02 mM | mean GNL plasma concentration ([11]; 1 h after second oral dose of GNL 100 mg/kg (emulsion)): 3.04 ± 1.33 µg/mL and 3.04 µg/mL | reduction of larval motility [12]: 82% | time of GNL detection in plasma [13]: detected in plasma only at 1 h post-treatment; also recorded: detected in plasma only at 1 h post-administration | effect on fecal egg counts ([14]; 7 and 14 days after first dose, four doses of GNL): did not significantly decrease | FECR (fecal egg count reduction), in vivo efficacy ([14]; day 14, lambs, GNL 100 mg/kg oral x 4, 95% LCL-UCL 0-82.3): 40.5% | reduction of larval motility [15]: 90% | reduction of larval motility [16]: 94% | LC50 [17]: 14 mg/L (≈ 90.8 µM)
